The values that follow come from ChEMBL document CHEMBL1154253, “Synthesis and serotonin transporter activity of sulphur-substituted alpha-alkyl phenethylamines as a new class of anticancer agents” (Eur J Med Chem, 2009).

For orientation: inhibition means the percentage by which the read-out fell short of the control. What is called IC50 is the concentration that inhibits the measured activity by half.

Assay [1] deals with Sodium-dependent serotonin transporter (Rattus norvegicus) (UniProt P31652). Put plainly: Inhibition of [3H]5-HT reuptake at rat SERT expressed in HEK293 cells at 1 uM after 2 mins by liquid scintillation counting. The format is cell-based.
In a further assay the test system is HEK293. The assay is described as follows: Cytotoxicity against human HEK293 cells after 48 hrs by neutral red assay. The format is cell-based. As to conditions: HEK293, 48 h. Summed up:
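Neutral Red uptake: 5 × 10⁴ cells/well grown 24–36 h to sub-confluence, then treated 48 h. Cells incubated 3 ± 1 h with NR dye, washed and solubilised in 50% ethanol–1% acetic acid, and absorbance read at 540 nm (690 nm background). Viability given as % of vehicle-treated cells. pEC50 obtained by sigmoidal regression (Hill slope 1) using 4 concentrations in triplicate on two independent days. SERT-line values compared with parental HEK293 by two-way ANOVA with Bonferroni test. Sodium azide 30 mM and Triton-X 2% as positive controls.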

Assay [2] has as its target T1, Sodium-dependent serotonin transporter (Rattus norvegicus, UniProt P31652). Put plainly: Inhibition of [3H]5-HT reuptake at rat SERT expressed in HEK293 cells after 2 mins by liquid scintillation counting. The format is cell-based.
The subject of the next assay is SH-SY5Y. The assay is described as follows: Cytotoxicity against human SH-SY5Y cells after 48 hrs by neutral red assay. The format is functional, cell-based.
The target of assay [3] is T1, Sodium-dependent serotonin transporter. Put plainly: Inhibition of [3H]5-HT uptake at SERT in rat brain synaptosome. Type of assay: tissue-based.
The target of assay [4] is Sodium-dependent noradrenaline transporter (Homo sapiens, UniProt P23975). The assay is described as follows: Inhibition of human noradrenaline transporter.
Assay [5] addresses Sodium-dependent dopamine transporter (Homo sapiens, UniProt Q01959). The assay is described as follows: Inhibition of human dopamine transporter.
For assay [6], the target named is Sodium-dependent serotonin transporter (Rattus norvegicus) (UniProt P31652). Put plainly: Inhibition of [3H]5-HT reuptake at rat SERT expressed in HEK293 cells assessed as serotonin reuptake at 100 uM after 2 mins by liquid scintillation counting. Type of assay: cell-based. Also on record: scale not given: the % may be the effect or the level left.
Assay [7] shares this target. The assay is described as follows: Inhibition of [3H]5-HT reuptake at rat SERT expressed in HEK293 cells assessed as serotonin reuptake at […] after 2 mins by liquid scintillation counting. The format is cell-based. Also on record: scale not given: the % may be the effect or the level left.
Assay [8] shares this target. Put plainly: Inhibition of [3H]5-HT reuptake at rat SERT expressed in HEK293 cells assessed as serotonin reuptake at 10 uM after 2 mins by liquid scintillation counting. The format is cell-based. Also on record: scale not given: the % may be the effect or the level left. The method, boiled down:
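HEK293 TREx cells stably carrying rat SERT-FLAG were plated on poly-L-lysine, and expression was induced with tetracycline for 24 h. Cells were washed in TB buffer (10 mM HEPES, 150 mM NaCl, 2 mM KCl, 1 mM CaCl₂, 1 mM MgCl₂) and preincubated with compound for 5 min at 37 °C. [³H]5-HT (~1 Ci/mmol) uptake then ran 2 min at room temperature. Uptake was stopped with cold paroxetine-containing buffer, and cells were lysed in 2% SDS and counted by scintillation. Paroxetine-defined non-specific uptake was subtracted, and untreated cells were set as 100% reuptake.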

SMILES strings stand for the structures. A value given as a limit tells only on which side of the number the result lay.

T1 sequence (P31652 whole entry): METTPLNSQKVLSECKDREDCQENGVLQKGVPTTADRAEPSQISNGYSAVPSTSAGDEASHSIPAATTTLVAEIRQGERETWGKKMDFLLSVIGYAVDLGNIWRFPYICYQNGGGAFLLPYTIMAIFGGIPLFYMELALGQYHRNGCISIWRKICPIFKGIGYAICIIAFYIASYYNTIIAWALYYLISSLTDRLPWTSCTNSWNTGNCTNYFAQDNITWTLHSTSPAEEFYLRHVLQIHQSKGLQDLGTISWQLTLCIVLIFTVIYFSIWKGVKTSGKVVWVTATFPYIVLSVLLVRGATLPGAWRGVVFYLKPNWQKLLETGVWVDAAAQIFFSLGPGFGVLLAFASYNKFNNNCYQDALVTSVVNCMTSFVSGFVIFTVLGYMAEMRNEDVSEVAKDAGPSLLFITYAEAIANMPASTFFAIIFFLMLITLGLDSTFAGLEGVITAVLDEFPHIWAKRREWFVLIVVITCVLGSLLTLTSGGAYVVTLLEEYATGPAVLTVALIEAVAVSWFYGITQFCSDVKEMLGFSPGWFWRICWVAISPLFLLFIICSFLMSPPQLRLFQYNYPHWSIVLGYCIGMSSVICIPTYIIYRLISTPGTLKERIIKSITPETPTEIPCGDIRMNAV
Sodium-dependent serotonin transporter (Rattus norvegicus), sequence (P31652 whole entry): as above
Sodium-dependent dopamine transporter, sequence (Q01959 whole entry): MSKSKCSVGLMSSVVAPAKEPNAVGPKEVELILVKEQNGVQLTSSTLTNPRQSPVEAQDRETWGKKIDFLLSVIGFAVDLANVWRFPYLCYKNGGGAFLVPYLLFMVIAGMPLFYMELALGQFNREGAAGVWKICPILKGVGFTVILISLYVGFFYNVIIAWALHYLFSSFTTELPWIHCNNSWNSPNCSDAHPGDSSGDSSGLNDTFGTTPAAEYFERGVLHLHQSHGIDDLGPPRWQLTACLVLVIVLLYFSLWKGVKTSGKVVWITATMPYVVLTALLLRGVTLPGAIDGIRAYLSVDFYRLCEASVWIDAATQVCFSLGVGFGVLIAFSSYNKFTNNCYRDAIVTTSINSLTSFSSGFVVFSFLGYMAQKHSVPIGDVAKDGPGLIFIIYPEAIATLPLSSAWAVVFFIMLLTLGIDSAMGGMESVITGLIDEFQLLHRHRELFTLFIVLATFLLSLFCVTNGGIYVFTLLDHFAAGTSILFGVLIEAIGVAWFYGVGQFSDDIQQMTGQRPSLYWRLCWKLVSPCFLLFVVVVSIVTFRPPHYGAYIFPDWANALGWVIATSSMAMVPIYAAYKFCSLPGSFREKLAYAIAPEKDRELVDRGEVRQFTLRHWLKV
Sodium-dependent noradrenaline transporter, sequence (P23975 whole entry): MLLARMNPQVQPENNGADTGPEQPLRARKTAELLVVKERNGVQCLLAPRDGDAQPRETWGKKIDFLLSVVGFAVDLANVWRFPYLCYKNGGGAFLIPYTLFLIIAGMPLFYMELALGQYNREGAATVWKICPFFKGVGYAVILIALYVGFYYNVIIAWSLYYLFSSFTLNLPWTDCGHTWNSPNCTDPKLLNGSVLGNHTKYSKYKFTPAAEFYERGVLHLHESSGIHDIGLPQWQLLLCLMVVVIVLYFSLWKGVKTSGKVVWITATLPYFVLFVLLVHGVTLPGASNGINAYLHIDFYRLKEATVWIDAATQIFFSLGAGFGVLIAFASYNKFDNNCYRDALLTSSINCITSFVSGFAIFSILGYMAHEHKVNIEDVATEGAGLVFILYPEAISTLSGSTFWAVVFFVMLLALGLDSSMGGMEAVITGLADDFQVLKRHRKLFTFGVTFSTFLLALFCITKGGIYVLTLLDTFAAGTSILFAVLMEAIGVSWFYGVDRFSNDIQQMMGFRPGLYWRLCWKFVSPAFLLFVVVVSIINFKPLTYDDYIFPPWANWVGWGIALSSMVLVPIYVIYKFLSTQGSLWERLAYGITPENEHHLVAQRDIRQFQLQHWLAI

As for `CCSc1ccc(CC(CC)NC)cc1` (centres undefined), in assay [1], the inhibition was found to be 26%. Besides, in the assay on HEK293 (read-out: EC50), the EC50 is more than 100 µM.
With `CONC(C)Cc1ccc(SC)cc1` (centres undefined), the 50% inhibitory concentration (IC50) in assay [2] was found to be 0.664 µM. Moreover, the results for the EC50 in the assay with HEK293 (read-out: pEC50 (converted)) and with SH-SY5Y (read-out: pEC50 (converted)) were 11 µM and 2450 µM, respectively.
In assay [2], `CC(N)Cc1ccc(SCCN(C)C)cc1` (centres undefined) had an IC50 of 43.3 µM. Further, the values for the EC50 in the assay with HEK293 (read-out: pEC50 (converted)), in the assay on SH-SY5Y (read-out: EC50) and in the assay with SH-SY5Y (read-out: pEC50 (converted)) were 8.71 µM, 1 µM and 240 µM, respectively.
In the case of `CCC(Cc1ccc(SC)cc1)NO` (centres undefined), the concentration for half-maximal inhibition (IC50) in assay [2] was determined as 0.598 µM. Besides, the values for the EC50 in the assay on HEK293 (read-out: pEC50 (converted)) and in the assay on SH-SY5Y (read-out: pEC50 (converted)) were 8.51 µM and 31.6 µM, respectively.
Turning to `CC(N)Cc1ccc(SCc2ccccc2)cc1` (centres undefined), the IC50 in assay [2] amounted to 0.679 µM. In addition, the EC50 in the assay on HEK293 (read-out: pEC50 (converted)) was 2.95 µM; in the assay with SH-SY5Y (read-out: EC50) it was 1 µM; with SH-SY5Y (read-out: pEC50 (converted)), 19.5 µM.
In the case of `CC(N)Cc1ccc(Cl)cc1` (centres undefined), the results for the concentration for half-maximal inhibition (IC50) in assay [3], in [4] and in assay [5] were 0.182 µM, 0.207 µM and 0.424 µM, respectively.
On to `CSc1ccc(CC(C)N(C)C)cc1` (centres undefined), for which, in [2], the IC50 was found to be 0.52 µM. Also, the EC50 was 20 µM with HEK293 (read-out: pEC50 (converted)) and 1860 µM in the assay with SH-SY5Y (read-out: pEC50 (converted)).
The corresponding values for `CNC(C)Cc1ccc(SC)cc1` (centres undefined) are 0.417 µM, 19.5 µM and 1550 µM.
The like results for `C#CCNC(C)Cc1ccc(SC)cc1` (centres undefined) were, in that order, 0.688 µM, 24.5 µM and 2340 µM.
For `CC(N)Cc1ccc(S(C)(=O)=O)cc1` (centres undefined), the Activity in [6] and in assay [7] was 100% throughout. In addition, the EC50 in the assay on HEK293 (read-out: pEC50 (converted)) and in the assay with SH-SY5Y (read-out: pEC50 (converted)) was more than 10000 µM throughout.
The compound `CCC(Cc1ccc(SC)cc1)NC(C)C` (centres undefined) had an IC50 in [2] of 1.94 µM. In addition, the values for the EC50 in the assay with HEK293 (read-out: pEC50 (converted)) and with SH-SY5Y (read-out: pEC50 (converted)) were 17.4 µM and 339 µM, respectively.
The like results for `CCSc1ccc(CC(C)NC)cc1` (centres undefined) were, in that order, 0.724 µM, 7.59 µM and 282 µM.
Compound `CCSc1ccc(CC(CC)N(C)O)cc1` (centres undefined) yielded an IC50 in [2] of 2 µM. Besides, the EC50 in the assay with HEK293 (read-out: pEC50 (converted)) was 51.3 µM; in the assay with SH-SY5Y (read-out: pEC50 (converted)), 209 µM.
The like results for `CCNC(CC)Cc1ccc(SC)cc1` (centres undefined) were, in that order, 0.823 µM, 10 µM and 151 µM.
`CCCCCSc1ccc(C(N)CC)cc1` (centres undefined): the Activity in [8] stood at 65%. Also, the results for the EC50 in the assay on HEK293 (read-out: pEC50 (converted)) and in the assay with SH-SY5Y (read-out: pEC50 (converted)) were 2690 µM and more than 10000 µM, respectively.
In assay [2], `CCC(Cc1ccc(SC)cc1)NC` (centres undefined) showed an IC50 of 0.437 µM. For the same compound, the EC50 in the assay on HEK293 (read-out: pEC50 (converted)) was 50.1 µM; with SH-SY5Y (read-out: pEC50 (converted)), 832 µM.
For `CCSc1ccc(CC(C)N)cc1` (centres undefined), the 50% inhibitory concentration (IC50) in [2] was found to be 1.4 µM. The EC50 with HEK293 (read-out: pEC50 (converted)) was 15.1 µM; with SH-SY5Y (read-out: EC50) it was 1 µM; in the assay on SH-SY5Y (read-out: pEC50 (converted)), 64.6 µM.
In the case of `CSc1ccc(CC(C)NC(C)C)cc1` (centres undefined), the concentration for half-maximal inhibition (IC50) in assay [2] was determined as 1.85 µM. Also, the results for the EC50 in the assay with HEK293 (read-out: pEC50 (converted)) and with SH-SY5Y (read-out: pEC50 (converted)) were 30.9 µM and 1950 µM, respectively.
The like results for `CSc1ccc(CC(C)NCCO)cc1` (centres undefined) were, in that order, 0.868 µM, 10 µM and 2290 µM.
The corresponding values for `CCCNC(CC)Cc1ccc(SC)cc1` (centres undefined) are 0.621 µM, 303 µM and 3020 µM.
The corresponding values for `CON(C)C(C)Cc1ccc(SC)cc1` (centres undefined) are 25.1 µM, 525 µM and more than 10000 µM.
The compound `CCSc1ccc(CC(C)NO)cc1` (centres undefined) registered an IC50 in assay [2] of 0.625 µM. Also, the results for the EC50 with HEK293 (read-out: pEC50 (converted)) and in the assay with SH-SY5Y (read-out: pEC50 (converted)) were 32.4 µM and 708 µM, respectively.
